Measurements as given in ChEMBL document CHEMBL1151705, “Novel azalides derived from 16-membered macrolides. Part II: Isolation of the linear 9-formylcarboxylic acid and its sequential macrocyclization with an amino alcohol or an azidoamine” (2008).
In brackets after ≈: the same amount, converted by molar mass.

Assays:
Staphylococcus aureus [1] = assay: Antimicrobial activity against Staphylococcus aureus 6 expressing inducible ermC after 20 hrs by agar dilution method
Streptococcus pyogenes [2] = assay: Antimicrobial activity against Streptococcus pyogenes 3 expressing mefA after 20 hrs by agar dilution method; assay type: functional
In short: (§1)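 Streptococci, H. influenzae and M. catarrhalis were precultured on blood agar plates. Suspensions of about 10⁶ CFU/ml were inoculated onto sensitivity disk agar supplemented with 5% horse blood and incubated at 37 °C for 20 h. MIC was read as the lowest drug concentration with no visible growth.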

Streptococcus pneumoniae [3] = assay: Antimicrobial activity against Streptococcus pneumoniae 7 expressing inducible ermB after 20 hrs by agar dilution method; assay type: functional
In short: as §1

Moraxella catarrhalis [4] = assay: Antimicrobial activity against drug-susceptible Moraxella catarrhalis 1 after 20 hrs by agar dilution method; assay type: functional
In short: as §1

Streptococcus pneumoniae [5] = assay: Antimicrobial activity against Streptococcus pneumoniae 5 constitutively expressing ermB/mefA after 20 hrs by agar dilution method; assay type: functional
In short: as §1

Streptococcus pneumoniae [6] = assay: Antimicrobial activity against drug-susceptible Streptococcus pneumoniae 3 after 20 hrs by agar dilution method; assay type: functional
In short: as §1

Haemophilus influenzae [7] = assay: Antimicrobial activity against drug-susceptible Haemophilus influenzae 1 after 20 hrs by agar dilution method; assay type: functional
In short: as §1

Staphylococcus aureus [8] = assay: Antimicrobial activity against Staphylococcus aureus 4 constitutively expressing ermA after 20 hrs by agar dilution method; assay type: functional
In short: (§2)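 Agar dilution MIC. S. aureus seed culture was grown in sensitivity test broth. Cell suspension (about 10⁶ CFU/ml) was inoculated onto sensitivity disk agar with 5% horse blood and incubated at 37 °C for 20 h. MIC was the lowest drug concentration that prevented visible growth.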

Staphylococcus aureus [9] = assay: Antimicrobial activity against drug-susceptible Staphylococcus aureus 2 after 20 hrs by agar dilution method; assay type: functional
In short: as §2

Streptococcus pneumoniae [10] = assay: Antimicrobial activity against Streptococcus pneumoniae 9 expressing mefA after 20 hrs by agar dilution method; assay type: functional
In short: as §1

Streptococcus pneumoniae [11] = assay: Antimicrobial activity against Streptococcus pneumoniae 4 constitutively expressing ermB after 20 hrs by agar dilution method; assay type: functional
In short: as §1

Staphylococcus aureus [12] = assay: Antimicrobial activity against drug-susceptible Staphylococcus aureus 3 after 20 hrs by agar dilution method; assay type: functional
In short: as §2

Streptococcus pneumoniae [13] = assay: Antimicrobial activity against Streptococcus pneumoniae 10 expressing mefA after 20 hrs by agar dilution method; assay type: functional
In short: as §1

Haemophilus influenzae [14] = assay: Antimicrobial activity against drug-susceptible Haemophilus influenzae 4 after 20 hrs by agar dilution method; assay type: functional
In short: as §1

Streptococcus pneumoniae [15] = assay: Antimicrobial activity against drug-susceptible Streptococcus pneumoniae DP1 Type1 after 20 hrs by agar dilution method; assay type: functional
In short: as §1

Streptococcus pneumoniae [16] = assay: Antimicrobial activity against Streptococcus pneumoniae 8 expressing inducible ermB after 20 hrs by agar dilution method; assay type: functional
In short: as §1

Moraxella catarrhalis [17] = assay: Antimicrobial activity against drug-susceptible Moraxella catarrhalis 2 after 20 hrs by agar dilution method; assay type: functional
In short: as §1

Staphylococcus aureus [18] = assay: Antimicrobial activity against Staphylococcus aureus 5 expressing inducible ermB after 20 hrs by agar dilution method; assay type: functional
In short: as §2

Staphylococcus aureus [19] = assay: Antimicrobial activity against drug-susceptible Staphylococcus aureus 209P JC-1 after 20 hrs by agar dilution method; assay type: functional
In short: as §2

Streptococcus pneumoniae [20] = assay: Antimicrobial activity against drug-susceptible Streptococcus pneumoniae 2 after 20 hrs by agar dilution method; assay type: functional
In short: as §1

Streptococcus pyogenes [21] = assay: Antimicrobial activity against drug-susceptible Streptococcus pyogenes 1 after 20 hrs by agar dilution method; assay type: functional
In short: as §1

Haemophilus influenzae [22] = assay: Antimicrobial activity against drug-susceptible Haemophilus influenzae 3 after 20 hrs by agar dilution method; assay type: functional
In short: as §1

Streptococcus pyogenes [23] = assay: Antimicrobial activity against Streptococcus pyogenes 2 constitutively expressing ermB after 20 hrs by agar dilution method; assay type: functional
In short: as §1

Streptococcus pneumoniae [24] = assay: Antimicrobial activity against Streptococcus pneumoniae 6 constitutively expressing ermB after 20 hrs by agar dilution method; assay type: functional
In short: as §1

Haemophilus influenzae [25] = assay: Antimicrobial activity against drug-susceptible Haemophilus influenzae 2 after 20 hrs by agar dilution method; assay type: functional
In short: as §1

[26] = Streptococcus pyogenes, 20 h, read-out: MIC
[27] = Streptococcus pneumoniae, 20 h, read-out: MIC
[28] = Haemophilus influenzae, 20 h, read-out: MIC

Row | SMILES | MIC (Staphylococcus aureus [1]) | MIC (Streptococcus pneumoniae [3]) | MIC (Moraxella catarrhalis [4]) | MIC (Streptococcus pneumoniae [6]) | MIC (Staphylococcus aureus [9]) | MIC (Streptococcus pneumoniae [15]) | MIC (Streptococcus pneumoniae [16]) | MIC (Staphylococcus aureus [18]) | MIC (Staphylococcus aureus [19]) | MIC (Haemophilus influenzae [25]; [28]) | MIC (Streptococcus pyogenes [2]) | MIC (Streptococcus pneumoniae [10]) | MIC (Staphylococcus aureus [12]) | MIC (Streptococcus pneumoniae [13]) | MIC (Haemophilus influenzae [14]) | MIC (Moraxella catarrhalis [17]) | MIC (Streptococcus pneumoniae [20]) | MIC (Streptococcus pyogenes [21]) | MIC (Haemophilus influenzae [22]) | MIC (Haemophilus influenzae [7]) | other results
1 | CCOC(=O)[C@H]1[C@H](C)O[C@@H](O[C@H]2[C@H](N(C)C)[C@@H](O)[C@H](O[C@H]3[C@@H](CC=O)C[C@@H](C)[C@@H](O)CN(C)CCC(/C=C/Cc4ccnc5ccccc45)NC(=O)C[C@@H](OC(=O)CC)[C@@H]3OC)O[C@@H]2C)C[C@@]1(C)O (mixture of isomers) | 0.5 µg/mL | 8 µg/mL | 1 µg/mL | 0.06 µg/mL | 1 µg/mL | 0.03 µg/mL | 8 µg/mL | 0.5 µg/mL | 0.5 µg/mL | 1 µg/mL |  |  |  |  |  |  |  |  |  |  | MIC (Streptococcus pyogenes [2]; [26]): 1 µg/mL; MIC (Streptococcus pneumoniae [5]; [27]): > 128 µg/mL; MIC (Haemophilus influenzae [7]; [28]): 32 µg/mL; MIC (Staphylococcus aureus [8]): > 128 µg/mL; MIC (Streptococcus pneumoniae [10]; [27]): 0.13 µg/mL; MIC (Streptococcus pneumoniae [11]; [27]): > 128 µg/mL; MIC (Staphylococcus aureus [12]; Staphylococcus aureus, 20 h, read-out: MIC): 0.5 µg/mL; MIC (Streptococcus pneumoniae [13]; [27]): 0.13 µg/mL; MIC (Haemophilus influenzae [14]; [28]): 8 µg/mL; MIC (Moraxella catarrhalis [17]; Moraxella catarrhalis, 20 h, read-out: MIC): 2 µg/mL; MIC (Streptococcus pneumoniae [20]; [27]): 0.13 µg/mL; MIC (Streptococcus pyogenes [21]; [26]): 0.25 µg/mL; MIC (Haemophilus influenzae [22]; [28]): 8 µg/mL; MIC (Streptococcus pyogenes [23]): > 128 µg/mL; MIC (Streptococcus pneumoniae [24]; [27]): > 128 µg/mL
2 | CCOC(=O)[C@H]1[C@H](C)O[C@@H](O[C@H]2[C@H](N(C)C)[C@@H](O)[C@H](O[C@H]3[C@@H](CC=O)C[C@@H](C)[C@@H](O)CN(C)CC(/C=C\Cc4ccnc5ccccc45)CCOC(=O)C[C@@H](OC(=O)CC)[C@@H]3OC)O[C@@H]2C)C[C@@]1(C)O (stereo in doubt; form 1) | 0.5 µg/mL (≈ 0.507 µM) | 8 µg/mL (≈ 8.11 µM) | 2 µg/mL (≈ 2.03 µM) | 0.06 µg/mL (≈ 0.0608 µM) | 1 µg/mL (≈ 1.01 µM) | 0.03 µg/mL (≈ 0.0304 µM) | 8 µg/mL (≈ 8.11 µM) | 0.25 µg/mL (≈ 0.253 µM) | 0.25 µg/mL (≈ 0.253 µM) |  | 0.5 µg/mL (≈ 0.507 µM) | 0.06 µg/mL (≈ 0.0608 µM) | 0.25 µg/mL (≈ 0.253 µM) | 0.06 µg/mL (≈ 0.0608 µM) | 16 µg/mL (≈ 16.2 µM) | 2 µg/mL (≈ 2.03 µM) | 0.06 µg/mL (≈ 0.0608 µM) | 0.13 µg/mL (≈ 0.132 µM) | 16 µg/mL (≈ 16.2 µM) |  | MIC (Streptococcus pneumoniae [5]; [27]): > 128 µg/mL; MIC (Haemophilus influenzae [7]; [28]): 64 µg/mL (≈ 64.9 µM); MIC (Staphylococcus aureus [8]): > 128 µg/mL; MIC (Streptococcus pneumoniae [11]; [27]): > 128 µg/mL; MIC (Streptococcus pyogenes [23]): > 128 µg/mL; MIC (Streptococcus pneumoniae [24]; [27]): > 128 µg/mL
3 | CCOC(=O)[C@H]1[C@H](C)O[C@@H](O[C@H]2[C@H](N(C)C)[C@@H](O)[C@H](O[C@H]3[C@@H](CC=O)C[C@@H](C)[C@@H](O)CN(C)CC(CCCc4ccnc5ccccc45)CCOC(=O)C[C@@H](OC(=O)CC)[C@@H]3OC)O[C@@H]2C)C[C@@]1(C)O (stereo in doubt; form 2) | 0.5 µg/mL (≈ 0.506 µM) | 16 µg/mL (≈ 16.2 µM) | 1 µg/mL (≈ 1.01 µM) | 0.03 µg/mL (≈ 0.0304 µM) | 0.5 µg/mL (≈ 0.506 µM) | 0.015 µg/mL (≈ 0.0152 µM) | 16 µg/mL (≈ 16.2 µM) | 0.25 µg/mL (≈ 0.253 µM) | 0.25 µg/mL (≈ 0.253 µM) | 2 µg/mL (≈ 2.02 µM) | 0.25 µg/mL (≈ 0.253 µM) | 0.06 µg/mL (≈ 0.0607 µM) | 0.25 µg/mL (≈ 0.253 µM) | 0.06 µg/mL (≈ 0.0607 µM) | 8 µg/mL (≈ 8.1 µM) | 1 µg/mL (≈ 1.01 µM) | 0.06 µg/mL (≈ 0.0607 µM) | 0.06 µg/mL (≈ 0.0607 µM) | 8 µg/mL (≈ 8.1 µM) | 16 µg/mL (≈ 16.2 µM) | 
4 | CCOC(=O)[C@H]1[C@H](C)O[C@@H](O[C@H]2[C@H](N(C)C)[C@@H](O)[C@H](O[C@H]3[C@@H](CC=O)C[C@@H](C)[C@@H](O)CN(C)CC(/C=C\Cc4ccnc5ccccc45)CCOC(=O)C[C@@H](OC(=O)CC)[C@@H]3OC)O[C@@H]2C)C[C@@]1(C)O (stereo in doubt; form 2) | 4 µg/mL (≈ 4.06 µM) | >128 µg/mL | 16 µg/mL (≈ 16.2 µM) | 0.5 µg/mL (≈ 0.507 µM) | 4 µg/mL (≈ 4.06 µM) | 0.5 µg/mL (≈ 0.507 µM) | >128 µg/mL | 2 µg/mL (≈ 2.03 µM) | 2 µg/mL (≈ 2.03 µM) | 32 µg/mL (≈ 32.4 µM) | 4 µg/mL (≈ 4.06 µM) | 1 µg/mL (≈ 1.01 µM) | 2 µg/mL (≈ 2.03 µM) | 1 µg/mL (≈ 1.01 µM) | 128 µg/mL (≈ 130 µM) | 16 µg/mL (≈ 16.2 µM) | 1 µg/mL (≈ 1.01 µM) | 1 µg/mL (≈ 1.01 µM) | 128 µg/mL (≈ 130 µM) | >128 µg/mL | 
5 | CCOC(=O)[C@H]1[C@H](C)O[C@@H](O[C@H]2[C@H](N(C)C)[C@@H](O)[C@H](O[C@H]3[C@@H](CC=O)C[C@@H](C)[C@@H](O)CN(C)CC(/C=C/Cc4cnc5ccccc5c4)CCOC(=O)C[C@@H](OC(=O)CC)[C@@H]3OC)O[C@@H]2C)C[C@@]1(C)O (stereo in doubt; form 2) | 0.5 µg/mL (≈ 0.507 µM) | 128 µg/mL (≈ 130 µM) | 2 µg/mL (≈ 2.03 µM) | 0.03 µg/mL (≈ 0.0304 µM) | 0.5 µg/mL (≈ 0.507 µM) | 0.015 µg/mL (≈ 0.0152 µM) | 128 µg/mL (≈ 130 µM) | 0.25 µg/mL (≈ 0.253 µM) | 0.25 µg/mL (≈ 0.253 µM) |  | 0.5 µg/mL (≈ 0.507 µM) | 0.06 µg/mL (≈ 0.0608 µM) | 0.25 µg/mL (≈ 0.253 µM) | 0.06 µg/mL (≈ 0.0608 µM) | 16 µg/mL (≈ 16.2 µM) | 2 µg/mL (≈ 2.03 µM) | 0.06 µg/mL (≈ 0.0608 µM) | 0.13 µg/mL (≈ 0.132 µM) | 16 µg/mL (≈ 16.2 µM) | 64 µg/mL (≈ 64.9 µM) | MIC (Streptococcus pneumoniae [5]): >128 µg/mL; MIC (Streptococcus pneumoniae [11]): >128 µg/mL; MIC (Streptococcus pneumoniae [24]): >128 µg/mL; MIC (Haemophilus influenzae [25]): 4 µg/mL (≈ 4.06 µM)
